Results published in ChEMBL document CHEMBL4028914, “Structure-Based Design of 6-Chloro-4-aminoquinazoline-2-carboxamide Derivatives as Potent and Selective p21-Activated Kinase 4 (PAK4) Inhibitors” (J Med Chem, 2018).

target: Serine/threonine-protein kinase PAK 1 (Homo sapiens, UniProt Q13153); experiment: Inhibition of human PAK1 kinase domain using coumarin and fluorescein-labeled ser/thr19 peptide as substrate preincubated for 15 mins followed by ATP addition measured after 60 mins by Z'-Lyte assay
Procedure, shortened: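 FRET-based Z′-Lyte kinase assay run per the kit instructions. Ki values are the average of at least two duplicate experiments; SEM < ±20%.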

Chain of Serine/threonine-protein kinase PAK 1 (Q13153 whole entry, the tested form may be a part): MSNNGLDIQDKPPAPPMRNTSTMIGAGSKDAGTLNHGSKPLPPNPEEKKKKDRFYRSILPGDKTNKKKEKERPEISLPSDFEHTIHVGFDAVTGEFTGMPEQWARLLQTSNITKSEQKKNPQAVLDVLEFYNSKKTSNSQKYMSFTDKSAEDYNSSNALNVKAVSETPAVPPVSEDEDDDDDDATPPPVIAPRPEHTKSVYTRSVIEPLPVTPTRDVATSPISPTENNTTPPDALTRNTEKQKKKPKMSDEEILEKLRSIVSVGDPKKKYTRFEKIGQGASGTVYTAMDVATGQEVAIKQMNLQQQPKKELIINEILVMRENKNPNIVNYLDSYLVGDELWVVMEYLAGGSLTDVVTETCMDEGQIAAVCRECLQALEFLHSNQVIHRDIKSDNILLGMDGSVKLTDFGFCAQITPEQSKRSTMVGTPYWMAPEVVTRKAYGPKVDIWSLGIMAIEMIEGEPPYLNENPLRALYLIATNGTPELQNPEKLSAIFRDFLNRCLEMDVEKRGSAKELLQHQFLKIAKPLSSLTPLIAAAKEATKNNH

Structure (SMILES)	Ki [nM]
C[C@@H]1CN(C(=O)c2nc(Nc3cc(C4CC4)[nH]n3)c3cc(Br)ccc3n2)CCN1	2080
C[C@@H]1CN(C(=O)c2nc(Nc3cc(C4CC4)[nH]n3)c3ccc(Cl)cc3n2)CCN1	401
Cn1cnc(Nc2nc(N3CCC(N)CC3)nc3ccc(Cl)cc23)c1	> 10000
CC1CN(C(=O)c2nc(Nc3cc(C4CC4)[nH]n3)c3cc(Cl)ccc3n2)CC(C)N1 (mixture of isomers)	> 4520
Cc1cc(Nc2nc(C(=O)N3CCNC[C@@H]3C)nc3ccc(Cl)cc23)n[nH]1	> 4520
COc1ccc2nc(C(=O)N3CCN[C@H](C)C3)nc(Nc3cc(C4CC4)[nH]n3)c2c1	> 4520

Further lines, results first:

Ki [nM]	Structure (SMILES)
> 4520	Cc1cc(Nc2nc(C(=O)N3CCNC[C@H]3C)nc3ccc(Cl)cc23)n[nH]1
1890	Cc1cc(Nc2nc(N3CCC(N)CC3)nc3ccc(Cl)cc23)n[nH]1
> 10000	Cc1cc(Nc2nc(C(=O)N3CCN[C@H](C)C3)nc3ccc(Cl)cc23)n[nH]1
368	CC[C@@H]1CN(C(=O)c2nc(Nc3cc(C4CC4)[nH]n3)c3cc(Cl)ccc3n2)CCN1

target: T1, Serine/threonine-protein kinase PAK 4 (Homo sapiens, UniProt O96013); experiment: Inhibition of human PAK4 kinase domain using coumarin and fluorescein-labeled ser/thr20 peptide as substrate preincubated for 15 mins followed by ATP addition measured after 60 mins by Z'-Lyte assay
Target sequence in this assay (O96013 whole entry, the tested form may be a part): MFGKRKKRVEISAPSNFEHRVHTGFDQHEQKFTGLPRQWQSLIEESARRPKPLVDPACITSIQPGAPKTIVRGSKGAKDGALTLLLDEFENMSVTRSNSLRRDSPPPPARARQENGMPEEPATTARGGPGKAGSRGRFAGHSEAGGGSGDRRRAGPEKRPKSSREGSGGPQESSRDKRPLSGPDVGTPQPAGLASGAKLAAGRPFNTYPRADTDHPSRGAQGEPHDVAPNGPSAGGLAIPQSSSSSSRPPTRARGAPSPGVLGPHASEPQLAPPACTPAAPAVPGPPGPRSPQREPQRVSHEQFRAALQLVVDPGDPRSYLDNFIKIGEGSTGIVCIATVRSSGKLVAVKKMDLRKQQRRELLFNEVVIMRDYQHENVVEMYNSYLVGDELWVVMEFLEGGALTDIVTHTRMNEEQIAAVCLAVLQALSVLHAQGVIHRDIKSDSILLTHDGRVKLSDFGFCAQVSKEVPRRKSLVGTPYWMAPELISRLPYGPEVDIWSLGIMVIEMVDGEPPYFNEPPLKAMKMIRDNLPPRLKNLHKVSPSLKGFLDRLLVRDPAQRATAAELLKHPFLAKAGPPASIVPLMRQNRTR

Structure (SMILES)	Ki [nM]
C[C@@H]1CN(C(=O)c2nc(Nc3cc(C4CC4)[nH]n3)c3cc(Br)ccc3n2)CCN1	11
C[C@@H]1CN(C(=O)c2nc(Nc3cc(C4CC4)[nH]n3)c3ccc(Cl)cc3n2)CCN1	7
Cn1cnc(Nc2nc(N3CCC(N)CC3)nc3ccc(Cl)cc23)c1	710
CC1CN(C(=O)c2nc(Nc3cc(C4CC4)[nH]n3)c3cc(Cl)ccc3n2)CC(C)N1 (mixture of isomers)	114
Cc1cc(Nc2nc(C(=O)N3CCNC[C@@H]3C)nc3ccc(Cl)cc23)n[nH]1	218
COc1ccc2nc(C(=O)N3CCN[C@H](C)C3)nc(Nc3cc(C4CC4)[nH]n3)c2c1	36

Second part, the molecule after the results:

Ki [nM]	Structure (SMILES)
151	Cc1cc(Nc2nc(C(=O)N3CCNC[C@H]3C)nc3ccc(Cl)cc23)n[nH]1
99	Cc1cc(Nc2nc(N3CCC(N)CC3)nc3ccc(Cl)cc23)n[nH]1
51	Cc1cc(Nc2nc(C(=O)N3CCN[C@H](C)C3)nc3ccc(Cl)cc23)n[nH]1
6	CC[C@@H]1CN(C(=O)c2nc(Nc3cc(C4CC4)[nH]n3)c3cc(Cl)ccc3n2)CCN1

target: T1, Serine/threonine-protein kinase PAK 4; experiment: Binding affinity to human truncated PAK4 kinase domain assessed as change in melting temperature at 20 uM by SYPRO orange dye based differential scanning fluorimetry
Procedure, shortened: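 Melting-temperature shift of the compound–truncated PAK4 complex was measured by differential scanning fluorimetry, relative to the truncated PAK4 protein alone.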
Target sequence in this assay (O96013 whole entry, looked up, the tested form may be a part): as the sequence (O96013 whole entry, the tested form may be a part) above

ΔTm [°C]	Structure (SMILES)
0.5	Cn1cnc(Nc2nc(N3CCC(N)CC3)nc3ccc(Cl)cc23)c1

species on record: Homo sapiens; experiment: Selectivity index, ratio of Ki for human PAK1 to Ki for human PAK4
Procedure, shortened: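 Ratio of PAK1 Ki to PAK4 Ki, both taken from the FRET-based Z′-Lyte assay.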

Structure (SMILES)	Ratio Ki
C[C@@H]1CN(C(=O)c2nc(Nc3cc(C4CC4)[nH]n3)c3cc(Br)ccc3n2)CCN1	190
C[C@@H]1CN(C(=O)c2nc(Nc3cc(C4CC4)[nH]n3)c3ccc(Cl)cc3n2)CCN1	57
Cn1cnc(Nc2nc(N3CCC(N)CC3)nc3ccc(Cl)cc23)c1	> 14
CC1CN(C(=O)c2nc(Nc3cc(C4CC4)[nH]n3)c3cc(Cl)ccc3n2)CC(C)N1 (mixture of isomers)	> 40
Cc1cc(Nc2nc(C(=O)N3CCNC[C@@H]3C)nc3ccc(Cl)cc23)n[nH]1	> 21
COc1ccc2nc(C(=O)N3CCN[C@H](C)C3)nc(Nc3cc(C4CC4)[nH]n3)c2c1	> 126

Second part, the molecule after the results:

Ratio Ki	Structure (SMILES)
> 30	Cc1cc(Nc2nc(C(=O)N3CCNC[C@H]3C)nc3ccc(Cl)cc23)n[nH]1
18	Cc1cc(Nc2nc(N3CCC(N)CC3)nc3ccc(Cl)cc23)n[nH]1
> 196	Cc1cc(Nc2nc(C(=O)N3CCN[C@H](C)C3)nc3ccc(Cl)cc23)n[nH]1
61	CC[C@@H]1CN(C(=O)c2nc(Nc3cc(C4CC4)[nH]n3)c3cc(Cl)ccc3n2)CCN1

target: T1, Serine/threonine-protein kinase PAK 4; experiment: Binding affinity to biotin-labeled human truncated PAK4 kinase domain by surface plasmon resonance assay
Procedure, shortened: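 Binding to the truncated PAK4 was measured by SPR with multiconcentration kinetic analysis. Kd was taken from a 1:1 binding model fit.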
Target sequence in this assay (O96013 whole entry, the tested form may be a part): as above

Kd [nM]	Structure (SMILES)
156	Cn1cnc(Nc2nc(N3CCC(N)CC3)nc3ccc(Cl)cc23)c1
43	Cc1cc(Nc2nc(N3CCC(N)CC3)nc3ccc(Cl)cc23)n[nH]1
